Assay results: paper PMC10053980 (ACS infectious diseases, 2023)
Like-named read-outs stand apart in the source and are kept apart here.

Key:
[1] = system: P. falciparum 3D7 (Pf3D7); assay: Asexual blood-stage growth inhibition; format: cell-based; details: Plasmodium falciparum, 3D7, 72 h, read-out: Pf3D7 EC50
[2] = system: P. falciparum Dd2 (PfDd2, parent); assay: Asexual blood-stage growth inhibition; format: cell-based; details: Plasmodium falciparum
PfD10 attB = assay: Asexual blood-stage growth inhibition; format: cell-based; details: Plasmodium falciparum, read-out: PfD10 attB EC50
How it was run: (§1)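 Ring-stage parasites (2% hematocrit, 0.5% parasitemia, final DMSO 0.5%) were exposed to a concentration range for 72 h at 37 °C, 5% CO2. Plates were frozen for at least 16 h and thawed, then SYBR Green lysis buffer was added. Fluorescence was read at 485 nm excitation and 535/528 nm emission. DSM265 (0.8–100 nM) served as plate control. EC50 came from four-parameter nonlinear regression, in technical triplicates with at least 3 biological replicates.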

PfD10 attB + yDHODH = assay: Asexual blood-stage growth inhibition; format: cell-based, Plasmodium falciparum; details: Saccharomyces cerevisiae, read-out: PfD10 attB + yDHODH EC50
How it was run: as §1

HepG2 cytotoxicity = format: cell-based; details: human, HepG2 cells
How it was run: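 HepG2 cells (600 per well) in EMEM with 5% heat-inactivated FBS and 2 mM glutamine received test compound and were incubated 72 h at 37 °C, 5% CO2. Viability was read by CellTiter Glo (intracellular ATP). CD437 and methotrexate served as positive controls. Two biological runs, each in technical triplicate.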

[3] = system: P. falciparum strain 3D7A; assay: Two color flow cytometry rate of kill assay; format: cell-based, Plasmodium falciparum; details: 0, 24 or 48 h exposure at 10X EC50; compared with chloroquine and artesunate
[4] = system: P. berghei liver stage (Pb-Luc sporozoites); assay: Liver stage activity assay; format: cell-based; details: Plasmodium berghei, read-out: Liver-stage EC50
[5] = system: P. falciparum strain NF54 stage V gametocytes, male gametes; assay: Dual gamete formation assay; format: cell-based, Plasmodium falciparum; details: 1 μM, 48 h
[6] = system: P. falciparum strain NF54 stage V gametocytes, female gametes; assay: Dual gamete formation assay; format: cell-based; details: Plasmodium falciparum, NF54, read-out: Inhibition of female gamete formation
physchem = format: physicochemical; details: kinetic from dmso stock
in vitro = in vitro ADME; details: human, microsomes
[7] = system: PfCARL^L830I (S)-SW703-resistant Dd2 clones; assay: Asexual blood-stage EC50; format: cell-based, Plasmodium falciparum
[8] = system: PfCARL^S1057T (S)-SW703-resistant Dd2 clones; assay: Asexual blood-stage EC50; format: cell-based, Plasmodium falciparum
[9] = system: PfCARL^Q821H (S)-SW703-resistant Dd2 clones; assay: Asexual blood-stage EC50; format: cell-based, Plasmodium falciparum
[10] = system: PfACT^Q116K (S)-SW703-resistant Dd2 clone; assay: Asexual blood-stage EC50; format: cell-based, Plasmodium falciparum; details: for EC50: Plasmodium falciparum
How it was run: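 Cloned resistant parasites were exposed to test compound or KAF156 over a concentration range for 72 h at 37 °C (2% hematocrit, 0.5% parasitemia, 0.5% DMSO). Freeze–thaw was followed by SYBR Green lysis and fluorescence at 485/535 or 528 nm. EC50 was fitted by four-parameter regression. Fold shift is relative to the Dd2 parent. Technical triplicates, at least three independent experiments.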

Dd2-Polδ (parent) = assay: Asexual blood-stage EC50; format: cell-based; details: Plasmodium falciparum, DD2, read-out: (S)-SW703 EC50
How it was run: as §1

[11] = system: PfCARL^L1073I C2 clone beta (Polδ mutant); assay: Asexual blood-stage EC50; format: cell-based, Plasmodium falciparum; details: for EC50: Plasmodium falciparum
NF54 = assay: [3H]-hypoxanthine incorporation assay, cross-resistance panel; format: cell-based; details: Plasmodium falciparum, NF54, read-out: (S)-SW703 EC50
K1 = assay: as above; format: cell-based, Plasmodium falciparum
7G8 = assay: as above; format: cell-based, Plasmodium falciparum
TM90C2B = assay: as above; format: cell-based, Plasmodium falciparum
RF12 (PH-1263-C) = assay: as above; format: cell-based, Plasmodium falciparum
Dd2 = assay: as above; format: cell-based, Plasmodium falciparum
[12] = system: PfeEF2^Y186N (DDD107498-resistant); assay: as above; format: cell-based, Plasmodium falciparum
[13] = system: PfPI4K^S743T (MMV390048-resistant); assay: as above; format: cell-based, Plasmodium falciparum
[14] = system: PfDHODH (DSM265-resistant); assay: [3H]-hypoxanthine incorporation assay, cross-resistance panel; format: cell-based, Plasmodium falciparum
How it was run: (§2)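 Cross-resistance was measured by a modified [3H]-hypoxanthine incorporation assay. Fold differences for lab-generated resistant lines are relative to the Dd2 parent. Values are means from two independent experiments.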

[15] = system: PfCytB^I22L (ELQ300-resistant); assay: [3H]-hypoxanthine incorporation assay, cross-resistance panel; format: cell-based, Plasmodium falciparum
[16] = system: PfCARL^I1139K (KAF156-selected); assay: [3H]-hypoxanthine incorporation assay, cross-resistance panel; format: cell-based, Plasmodium falciparum; details: PfCARL^I1139K relative to parent line Dd2
How it was run: as §2

PfCARL L1073Q mutants = details: cited from earlier work
[17] = system: PfACT^S242* CRISPR mutant; details: cited from earlier work
[18] = Flask 1 clone B4, PfCARL^L830I, vs Dd2 parent
[19] = Flask 3 clone D11, PfCARL^S1057T, vs Dd2 parent
[20] = Flask 2 clone F3, PfCARL^Q821H, vs Dd2 parent
[21] = Flask 4 clone F2, PfACT^Q116K, vs Dd2 parent
[22] = Plasmodium falciparum, read-out: (S)-SW703 EC50

Cc1cccc(C)c1CC1CN(C(=O)[C@@H](N)Cc2ccc(O)cc2)C1 [(S)-SW703, (S)-2-amino-1-(3-(2,6-dimethylbenzyl)azetidin-1-yl)-3-(4-hydroxyphenyl)propan-1-one]
EC50 [1]: 780 ± 92 nM
EC50 ([2]; DD2, 72 h, read-out: PfDd2 EC50): 810 ± 150 nM
EC50 (PfD10 attB): 1500 nM
EC50 (PfD10 attB + yDHODH): 1300 nM
CC50 at 72 h (HepG2 cytotoxicity): > 50000 nM
Rate of kill (killing kinetics) [3]: fast-killing mechanism
EC50 [4]: 570 ± 210 nM
Inhibition of male gamete formation [5]: 18.3%
inhibition at 1 µM [6]: 1.2 ± 1.7%
solubility (physchem; pH 2, simulated gastric fluid): > 34 µg/mL
solubility (physchem; pH 6.5, aqueous buffer): > 34 µg/mL
microsomal CLint (in vitro): 197 µL/min/mg
(S)-SW703 EC50 fold shift [7, 18]: 31 fold
(S)-SW703 EC50 fold shift ([7]; Flask 1 clone F9, PfCARL^L830I, vs Dd2 parent): 31 fold
(S)-SW703 EC50 fold shift ([7]; Flask 2 clone C5, PfCARL^L830I, vs Dd2 parent): 32 fold
(S)-SW703 EC50 fold shift ([7]; Flask 2 clone E8, PfCARL^L830I, vs Dd2 parent): 27 fold
(S)-SW703 EC50 fold shift ([8]; Flask 1 clone G3, PfCARL^S1057T, vs Dd2 parent): 12 fold
(S)-SW703 EC50 fold shift [8, 19]: 15 fold
(S)-SW703 EC50 fold shift ([8]; Flask 3 clone G5, PfCARL^S1057T, vs Dd2 parent): 16 fold
(S)-SW703 EC50 fold shift ([8]; Flask 4 clone D4, PfCARL^S1057T, vs Dd2 parent): 12 fold
(S)-SW703 EC50 fold shift ([8]; Flask 4 clone G3, PfCARL^S1057T, vs Dd2 parent): 14 fold
(S)-SW703 EC50 fold shift [9, 20]: 52 fold
(S)-SW703 EC50 fold shift ([9]; Flask 3 clone D7, PfCARL^Q821H, vs Dd2 parent): 60 fold
(S)-SW703 EC50 fold shift [10, 21]: 2.3 fold
EC50 ([10]; DD2, read-out: (S)-SW703 EC50): 1900 ± 240 nM
EC50 (Dd2-Polδ (parent)): 930 ± 110 nM
(S)-SW703 EC50 fold shift ([11]; C2 clone beta, PfCARL^L1073I, vs Dd2-Polδ parent): 9.5 fold
EC50 ([11]; read-out: (S)-SW703 EC50): 8800 ± 1200 nM
EC50 (NF54): 340 ± 36 nM
(S)-SW703 EC50 fold shift (K1; K1 relative to NF54): 1.0 fold
EC50 (K1; [22]): 350 ± 39 nM
(S)-SW703 EC50 fold shift (7G8; 7G8 relative to NF54): 1.2 fold
EC50 (7G8; [22]): 410 ± 32 nM
EC50 (TM90C2B; Plasmodium falciparum, TM90C2B, read-out: (S)-SW703 EC50): 370 ± 41 nM
(S)-SW703 EC50 fold shift (TM90C2B; TM90C2B relative to NF54): 1.1 fold
EC50 (RF12 (PH-1263-C); [22]): 370 ± 10 nM
(S)-SW703 EC50 fold shift (RF12 (PH-1263-C); RF12 relative to NF54): 1.1 fold
(S)-SW703 EC50 fold shift (Dd2; Dd2 relative to NF54): 0.88 fold
EC50 (Dd2; Plasmodium falciparum, DD2, read-out: (S)-SW703 EC50): 300 ± 31 nM
(S)-SW703 EC50 fold shift ([12]; PfeEF2^Y186N relative to parent line Dd2): 0.91 fold
EC50 ([12]; {}): 270 ± 25 nM
(S)-SW703 EC50 fold shift ([13]; PfPI4K^S743T relative to parent line Dd2): 0.97 fold
EC50 ([13]; {}): 290 ± 42 nM
(S)-SW703 EC50 fold shift ([14]; PfDHODH relative to parent line Dd2): 0.95 fold
EC50 ([14]; Plasmodium falciparum, DSM265, read-out: (S)-SW703 EC50): 290 ± 9 nM
(S)-SW703 EC50 fold shift ([15]; PfCytB^I22L relative to parent line Dd2): 0.75 fold
EC50 ([15]; {}): 230 ± 46 nM
(S)-SW703 EC50 fold shift [16]: > 16.6 fold

CC1(C)c2nc(-c3ccc(F)cc3)c(Nc3ccc(Cl)cc3)n2CCN1C(=O)CN [GNF179]
fold resistance of parasites bearing PfCARL^Q821H mutations ([9]; cross-resistance of (S)-SW703-resistant clones): about 5 fold
resistance conferred by PfCARL L1073Q (PfCARL L1073Q mutants): did not confer resistance
resistance conferred by PfACT^S242* CRISPR mutant [17]: high-level resistance

CC1(C)c2nc(-c3ccc(F)cc3)c(Nc3ccc(F)cc3)n2CCN1C(=O)CN [KAF156, reference compound]
EC50 ([2]; DD2, read-out: KAF156 EC50): 12 ± 1.7 nM
KAF156 EC50 fold shift [7, 18]: 1.8 fold
EC50 ([7]; Plasmodium falciparum, DD2, read-out: KAF156 EC50, Flask 1 clone B4, PfCARL^L830I): 22 ± 3.4 nM
KAF156 EC50 fold shift [8, 19]: 1.5 fold
EC50 ([8]; Plasmodium falciparum, DD2, read-out: KAF156 EC50, Flask 3 clone D11, PfCARL^S1057T): 18 ± 1.8 nM
KAF156 EC50 fold shift [9, 20]: 4.7 fold
EC50 ([9]; Plasmodium falciparum, DD2, read-out: KAF156 EC50, Flask 2 clone F3, PfCARL^Q821H): 57 ± 6.6 nM
KAF156 EC50 fold shift [10, 21]: 1.8 fold
EC50 ([10]; DD2, read-out: KAF156 EC50): 22 ± 4.5 nM
EC50 ([11]; read-out: KAF156 EC50): 16 ± 2.7 nM
resistance conferred by PfCARL L1073Q (PfCARL L1073Q mutants): did not confer resistance
resistance conferred by PfACT^S242* CRISPR mutant [17]: high-level resistance
